# Results: article PMC5196489 (International Journal for Parasitology: Drugs and Drug …, 2016)
# “Also recorded” adds a separate entry of the source.
# Experiments:
# Sm.5HTRL [1] = biological target: T1, Sm.5HTRL (Schistosoma mansoni, UniProt A0A173FEI8); conditions: chemical screening data; ref Chan et al., 2016b; cited from earlier work
# T1 sequence (A0A173FEI8 1-547): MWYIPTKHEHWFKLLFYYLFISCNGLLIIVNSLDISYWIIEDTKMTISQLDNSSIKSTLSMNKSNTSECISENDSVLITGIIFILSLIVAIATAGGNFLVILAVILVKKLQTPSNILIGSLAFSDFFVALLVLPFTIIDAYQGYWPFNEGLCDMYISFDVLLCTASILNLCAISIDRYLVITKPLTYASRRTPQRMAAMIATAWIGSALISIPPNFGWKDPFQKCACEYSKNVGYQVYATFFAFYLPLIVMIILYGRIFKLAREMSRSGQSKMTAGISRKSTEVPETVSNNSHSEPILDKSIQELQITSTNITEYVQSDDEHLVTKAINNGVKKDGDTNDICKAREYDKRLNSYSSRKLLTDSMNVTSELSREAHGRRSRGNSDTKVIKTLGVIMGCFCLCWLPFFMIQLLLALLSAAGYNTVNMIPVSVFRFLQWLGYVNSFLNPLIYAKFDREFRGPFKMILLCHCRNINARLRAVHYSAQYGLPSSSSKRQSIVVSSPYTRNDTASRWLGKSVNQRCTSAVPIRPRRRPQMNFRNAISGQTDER
# larval schistosomules [2] = conditions: ref Chan et al., 2014; cited from earlier work
# Sm.5HTRL [3] = biological target: T1, Sm.5HTRL; assay: cAMP biosensor; format: cell-based; conditions: for IC50: read-out: IC50 Sm.5HTRL, inhibition of 5-HT (0.8 μM) evoked cAMP generation, HEK293 cells co-transfected with 22-F cAMP biosensor, IBMX 200 μM; for block of Sm.5HTRL dependent cAMP generation in vitro: Fig. 1
# larval schistosomules [4] = assay: Schistosomule mobility; format: cell-based, Schistosoma mansoni; conditions: for IC50: Schistosoma mansoni, 0.5 h, read-out: IC50 schistosomule
# How it was run: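 S. mansoni PR-1 cercariae mechanically transformed, tails removed on Percoll, kept in modified Basch medium without serotonin (37 °C, 5% CO2); about 200 per 0.5 mL well. Basal movement recorded first, then 5-HT (10 μM), then rising doses of test compound added at 20x. Incubated 30 min before a 1 min video. Mobility scored as body-length deviations >20% from the mean per minute.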
# adult S. mansoni = assay: Adult schistosome mobility assay; format: cell-based, Schistosoma mansoni
# [5] = tested on: human 5-HT7 receptor (Hs.5HT7R); conditions: ref Farrell et al., 2016; cited from earlier work
smiles,measurement,setting,value
CC(C)C[C@H]1C(=O)N2CCC[C@H]2[C@]2(O)O[C@](NC(=O)[C@@H]3C=C4c5cccc6[nH]c(Br)c(c56)C[C@H]4N(C)C3)(C(C)C)C(=O)N12 [bromocriptine],inhibition at Sm.5HTRL,Sm.5HTRL [1],"potent, and long lasting inhibition"
"CN1CCc2cccc3c2[C@H]1Cc1ccc(O)c(O)c1-3 [Apomorphine, R-(−)-apomorphine, reference compound]",effect on schistosomule contractility,larval schistosomules [2],inhibits schistosomule contractility
same,IC50,Sm.5HTRL [3],15.2 ± 3.3 µM
same,IC50,larval schistosomules [4],24.2 ± 15.1 µM
"COc1ccc2c(c1O)-c1c3c(cc4c1[C@H](C2)N(C)CC4)OCO3 [Bulbocapnine, (+)-Bulbocapnine]",IC50,Sm.5HTRL [3],15.2 ± 2.5 µM
same,IC50,larval schistosomules [4],76.1 ± 17.8 µM
"COc1cc2c(cc1O)C[C@H]1c3c(cc(O)c(OC)c3-2)CCN1C [Boldine, (+)boldine]",effect on 5-HT stimulated motility,"adult S. mansoni; female adult worms, increasing 5-HT",high doses of 5-HT were competent at restoring motility
same,block of Sm.5HTRL dependent cAMP generation in vitro,Sm.5HTRL [3],completely blocked
same,IC50,Sm.5HTRL [3],1.1 ± 0.1 µM
same,IC50,larval schistosomules [4],2.5 ± 1.4 µM
"COc1cc2c3c(c1OC)-c1ccccc1C[C@H]3N(C)CC2 [Nuciferine, (−)nuciferine]",effect on basal motility,"adult S. mansoni; female adult worms, drug 10 μM, 2 h, p < 0.01 versus p < 0.05",more effective than the other ligands
same,effect on 5-HT stimulated motility,"adult S. mansoni; male adult worms, increasing 5-HT (≤1 mM)",no 5-HT stimulated motility even at the highest 5-HT doses; also recorded: nuciferine action not reversed by 5-HT
same,block of Sm.5HTRL dependent cAMP generation in vitro,Sm.5HTRL [3],completely blocked
same,IC50,Sm.5HTRL [3],0.24 ± 0.04 µM
same,inhibition of larval contractions / schistosomule motility,"larval schistosomules [4]; 5-HT 10 μM plus increasing doses of aporphine, Fig. 2",particularly effective at inhibiting larval contractions
same,IC50,larval schistosomules [4],0.62 ± 0.22 µM
same,action at the human 5-HT7 receptor,[5],inverse agonist
"CSc1ccc2c(c1)C(N1CCN(C)CC1)Cc1ccccc1S2 (centres unmarked) [methiothepin, reference compound]",effect on 5-HT stimulated schistosomule contractility,"larval schistosomules [4]; 5-HT 10 μM plus methiothepin 10 μM, Fig. 2A",reversed this effect
"NCCc1c[nH]c2ccc(O)cc12 [5-HT, 5-hydroxytryptamine, reference compound]",effect of 5-HT on adult worm movement,"adult S. mansoni; control worms, Fig. 4C&D","stimulated movement, most evident in female worms"
same,increase in schistosomule contractility,larval schistosomules [4]; 5-HT 10 μM versus basal movement in media lacking 5-HT,3–5 fold
